# Data: PubChem BioAssay AID624467 (The Scripps Research Institute Molecular Screening Center, 2012)
# The campaign covered roughly 360,000 compounds. About 3,600 (1%) were called active. Only a selection was taken, and actives are over-represented in it overall. Unmarked numbers belong to inactive results.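 Rule for the calls: active = activation above the mean activation of all test compounds in the run plus 3 SD (cut at about 38% in these data); inactive = the rest.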
# Target: Trace amine-associated receptor 1 (Homo sapiens) (UniProt Q96RJ0)
# Assay: activators of TAAR1 calcium mobilization – Fluo-8 calcium fluorescence, CHO RD-HGA16 cells, primary screen (AID 624467)
# Settings: CHO RD-HGA16 TAAR1, Fluo-8 calcium fluorescence; at 3 µM; stronger effect = higher value; vehicle wells 0%, saturating PEA agonist 100%
# Method in brief: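 Assay system: CHO-derived RD-HGA16 cells with stable Gα16 and human TAAR1; timing: 17-24 h seeding, 75 min 37 °C dye, 30 min RT; read-out: % activation from peak over basal fluorescence ratio, DMSO-to-PEA scaled; measured by: kinetic Fluo-8 calcium fluorescence; benchmarks: low control DMSO, high control PEA (EC100); doses: 3 µM single concentration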
# Sequence of Trace amine-associated receptor 1 (Homo sapiens) (Q96RJ0 whole entry, looked up): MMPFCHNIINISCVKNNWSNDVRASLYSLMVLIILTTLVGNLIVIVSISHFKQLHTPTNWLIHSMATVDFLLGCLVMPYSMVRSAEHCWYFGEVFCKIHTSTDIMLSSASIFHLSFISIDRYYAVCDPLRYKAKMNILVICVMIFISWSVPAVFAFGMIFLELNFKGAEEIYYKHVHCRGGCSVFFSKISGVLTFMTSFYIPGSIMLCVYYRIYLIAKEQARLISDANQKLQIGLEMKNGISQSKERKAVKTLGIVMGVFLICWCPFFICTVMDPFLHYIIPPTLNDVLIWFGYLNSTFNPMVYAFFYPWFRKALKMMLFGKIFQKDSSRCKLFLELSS
row,Compound,activation
1,CC(C)C(=O)Nc1ccc2c(c1)oc1ccccc12,6.67%
2,CC(C)CCNC(=O)Cn1c(=O)oc2cc(S(=O)(=O)N3CC(C)CC(C)C3)ccc21 (stereo not given),4.15%
3,O=C(C(=O)N1CCN(c2ccccc2)CC1)c1ccc2c(c1)OCO2,-0.35%
4,COC(=O)[C@]12C[C@H](CC(=O)NCc3cccc(C(F)(F)F)c3)C(=O)N(Cc3ccc4c(c3)OCO4)C1=C[C@H](COCc1ccccc1)O[C@@H]2C,1.6%
5,CC1CCN(C(=O)c2ncn3c2C(=O)N[C@@H](C)C3)CC1,0.53%
6,Cc1ccc(OCC(=O)Nc2ccc(C(=O)O)cc2NC(=O)COc2ccc(C)c(C)c2)cc1C,3.56%
7,Cc1occc1C(=O)N/N=C/c1ccc(-c2cccc([N+](=O)[O-])c2)o1,4.69%
8,CCOC(=O)[C@]12CCCC=C1N(CCC1=CCCCC1)C(=O)[C@H](CC(=O)NCCCOC)C2,-0.95%
9,COc1ccc(-c2nc3n(c(=O)c2C#N)CCS3)c(OC)c1,1.68%
10,COc1ccc(C(N)c2csc(NC(=O)Nc3cccc(C(F)(F)F)c3)n2)cc1 (stereo not given),50.9% (active)
11,O=C1NC[C@@H](c2ccccc2)OC(=O)[C@H](Cc2ccc(F)cc2)CC/C=C/C[C@H]1CC(=O)N(CCO)Cc1ccccc1,42.6% (active)
12,Cc1cc(N2CCOCC2)nc2ccc(NC(=S)N3CCN(Cc4ccccc4)CC3)cc12,7.44%
13,CCOc1ccc(Cn2nnc(C(=O)Nc3ccc(OC)cc3OC)c2N)cc1,42.5% (active)
14,Cc1nc(C(=O)NCc2ccccc2)sc1C1(C)CC(c2cccnc2)=NO1 (stereo not given),57.5% (active)
15,NS(=O)(=O)c1ccc(CCNC(=O)NC2CCCCC2)cc1,1.51%
16,CC[C@H](NC(=O)[C@H](Cc1ccccc1)NC(=O)[C@H]1O[C@@H](n2cnc3c(=O)[nH]c(N)nc32)[C@H](O)[C@@H]1O)c1ccccc1,12.6%
17,COc1ccc(C(CC(=O)N2CCN(c3ccccc3)CC2)c2c(O)cc(OC)cc2OC)cc1 (stereo not given),2.38%
18,O=C(Nc1ccc(Cl)cc1)Nc1ccc(Oc2cccnc2)nc1,35.4%
19,CC(=O)N1Cc2cc(C(=O)NCc3cccc(F)c3)nc(-c3cccc(C4=CCCC4)c3)c2[C@H]1CCO,1.95%
20,C=CC[C@]12C[C@@]3(O[C@H](c4ccc(C(F)(F)F)cc4)N=C3C[C@H](c3ccc(OC)cc3)[C@H]1C)N(C1CCN(Cc3ccccc3)CC1)C2=O,0.44%
21,CCOc1ccc(Br)cc1S(=O)(=O)Nc1ccc(S(=O)(=O)Nc2cc(C)on2)cc1,-0.13%
22,COC(=O)c1cc2c(c3c4ccccc4n(S(=O)(=O)c4cccc(C)c4)c13)C(=O)N(Cc1ccccc1)C2,3.11%

row,Compound,activation
1,Cc1ccc(NC(=O)Cn2c(C)csc2=O)cc1,0.43%
2,COc1ccc(C2/C=C\CN(CC(C)C)CC(=O)N2Cc2ccc(F)cc2)cc1 (stereo not given),-1.75%
3,O=C(COC(=O)c1ncc(Cl)c(Cl)c1Cl)NNC(=O)c1ccccc1,4.83%
4,CC1CCC2(CC1)NC(=O)N(CC(=O)c1ccc3c(c1)OCO3)C2=O (stereo not given),1.46%
5,O=C(COC(=O)Cc1ccccc1F)NCCc1ccccc1,47.4% (active)
6,COc1ccc(C(=O)NC(=S)NNC(=O)CCc2ccccc2)cc1,108% (active)
7,CCOC(=O)C1CCCN(C(=O)C2CCN(c3nnc(-n4cccc4)s3)CC2)C1 (stereo not given),-0.39%
8,O=C(Nc1nnc([C@H]2C[C@H](O)[C@@H](CO)O2)s1)c1cccc(Cl)c1,2.33%
9,CC(=O)c1c(C)[nH]c(C(=O)OCC(=O)Nc2c(C)cccc2C)c1C,18.7%
10,COc1ccc(-n2c(-c3ccc(Cl)cc3)n[nH]c2=S)c(OC)c1,1%
11,O=C(NCCC1=CCCCC1)c1ccc(-n2cncn2)cc1,1.68%
12,O=P(O)(CP(=O)(c1ccccc1)c1ccccc1)c1ccccc1,12.7%
13,N#Cc1cccc(C(=O)NCC2CCN(C(=O)C(=O)c3cc4ccccc4o3)CC2)c1,2.73%
14,c1ccc(C2CNCc3c2ccc2ccccc32)cc1 (stereo not given),82% (active)
15,Cc1ccc(Cn2c(C)c(C(=O)NCc3ccccc3C(F)(F)F)sc2=O)cc1,0.22%
16,CS(=O)(=O)N(CC(=O)N1CCc2ccccc2C1)c1ccc(Br)cc1,2.37%
17,CC(C)CNc1cccc2c1S(=O)(=O)N[C@H](CC(C)C)CO2,-0.51%
18,COc1ccccc1N1CC(C(=O)Nc2ccc(S(=O)(=O)N3CCOCC3)cc2)CC1=O (stereo not given),1.9%
19,CCCN1CNC(=S)N(CCc2ccccc2)C1,4.93%
20,CCOC(=O)CNC(=O)N(C)[C@H]1C[C@H]2c3[nH]c4c(-c5ccc6c(c5)OCO6)cccc4c3CCN2C(=O)[C@H]1[C@H](C)O,11.6%
21,Cc1ccc(Sc2cc(N3CCOCC3)nc(-c3ccccc3)n2)cc1,48.2% (active)
22,C=CCN=C1NC(c2ccccc2)C(C(=O)OC)=C(C)N1Cc1ccc(C(F)(F)F)cc1 (stereo not given),26.7%

row,Compound,activation
1,O=C(Cn1c(N2CCN(C/C=C/c3ccccc3)CC2)nc2ccccc21)c1ccccc1,7.57%
2,CSc1ccc(NC(=O)N2CC(C)OC(C)C2)cc1 (stereo not given),6.32%
3,COc1cccc(NC(=O)Nc2nnc(N3CCCCC3C)s2)c1 (stereo not given),0.7%
4,COc1ccc(C(=O)N2CCCCC2c2cc(C(=O)Nc3ccccc3)no2)cc1 (stereo not given),-0.19%
5,CN(c1cccc(NC(=O)Nc2ccc(Cl)cc2)c1)S(C)(=O)=O,46.9% (active)
6,COc1ccc2nc3n(c(=O)c2c1)-c1ccc(Cl)cc1C(=O)NC3Cc1ccccc1 (stereo not given),4.87%
7,O=S1(=O)c2ccc(Br)cc2-n2nncc2CN1Cc1cccc(Cl)c1,1.66%
8,CCOC(=O)C1CSCCS(=O)(=O)N1Cc1ccc(Cl)cc1 (stereo not given),1.13%
9,CCOC(=O)C1=C(CC)Nc2ccccc2N=C1NC(=O)c1cccc(S(=O)(=O)N2CCCC2)c1,7.96%
10,C=CCOC(=O)C1=C[C@H](c2ccc(Br)cc2)C[C@H](OCCCCO)O1,8.86%
11,CC1(C)OC(=O)C2=C(CC(CCc3ccccc3)OC2c2ccc(Cl)cc2)O1 (stereo not given),-0.49%
12,Cc1ccc(Cl)cc1N1CCN(C(=O)c2cccc3c(=O)c(C)c(-c4ccccc4)oc23)CC1,78% (active)
13,COC(=O)[C@@H](Cc1ccccc1)NC(=O)NCCc1ccccc1,-0.6%
14,c1ccc(Nc2nc(N3CCOCC3)c3ccccc3n2)cc1,98.4% (active)
15,Cc1onc(-c2ccccc2)c1C(=O)NNC(=S)NC(=O)c1ccc(F)cc1,112% (active)
16,O=C(COC(=O)CCc1c[nH]c2ccccc12)Nc1cccc(Cl)c1,3.56%
17,Nc1nc2c(ncn2[C@@H]2O[C@H](C(=O)N[C@@H](Cc3ccccc3)C(=O)NCc3ccccc3)[C@@H](O)[C@H]2O)c(=O)[nH]1,5.02%
18,CCCCOC(=O)CCCc1ccc([N+](=O)[O-])cc1[N+](=O)[O-],-2.61%
19,CC(C)(C)n1ncc2c(=O)n(Cc3ccc(Cl)cc3)cnc21,11.1%
20,Cc1ccc(-c2nnc(SCC(=O)N/N=C/c3cccs3)n2-c2ccc(C)cc2)cc1,2.56%
21,CC(C)[C@H](NC(=O)N1CCn2c1nc1ccccc12)C(=O)NCCc1ccccc1,38.9% (active)
